From ChEMBL document CHEMBL6071141, “In vitro and in vivo evaluation of Bombesin-MMAE conjugates for targeted tumour therapy” (Eur J Med Chem, 2024)
Activity calls are given as the source filed them. No cut-off for these calls is given here.

Key:
[1] = Toxicity in mouse xenografted with human PC-3 cells assessed as effect on liver 0.5 mg/kg, ip administered upto 23 days; settings: in vivo, 552 h
[2] = Cytotoxicity against human MDA-MB-231 cells assessed as inhibition of cell growth incubated with compound for 72 hrs followed by further incubated for 72 hrs (single treatment) by CellTiter 96 aqueous assay; format: toxicity, cell-based
How it was run: (§1)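 PC-3 or MDA-MB-231 cells were treated the day after seeding with serial dilutions, from 2000 nM for conjugates and 100 nM for MMAE, for 72 h. Then the assay was stopped, or run 72 h more after a medium change (single) or re-treatment (double). Controls got 0.05 % DMSO. Read-out was MTS absorbance at 490 nm after 90 min. IC50 by non-linear regression; ≥2 experiments, triplicates.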

[3] = Toxicity in mouse xenografted with human PC-3 cells assessed as change in body weight at 0.2 mg/kg, ip administered upto 23 days; format: organism-based; settings: in vivo, 0.5 mg/kg, 552 h, in the assay text read “0.5 mg/kg” for “0.2 mg/kg”
How it was run: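 Chronic dosing in mice bearing PC-3 xenografts. Free MMAE at 0.2 mg/kg (conjugates at 0.5 mg/kg MMAE-content), i.p. in 5 % DMSO in water on days 8, 11, 16 and 23 after inoculation. Seven per group; solvent controls. Body weight measured at the start and at periodic intervals.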

[4] = target: T1, Gastrin-releasing peptide receptor (Homo sapiens, UniProt P30550); assay: Displacement of 125 I- [Tyr4] from bombesin receptor 2 in human PC-3 cells assessed as inhibition by radioligand displacement assay; format: cell-based
How it was run: (§2)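 Competition binding on membrane preparations from PC-3 or MDA-MB-231 cells against ¹²⁵I-[Tyr⁴]-bombesin, with conjugates at 10 μM–10 pM. IC50 was taken as the concentration giving 50 % inhibition of tracer binding.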

PC-3 [5] = assay: Antitumor activity against human PC-3 cells xenografted in mouse assessed as reduction in tumour size at 0.5 mg/kg, ip administered upto 23 days relative to control; format: functional; design: scale not given: the % may be the effect or the level left; settings: time <= 23 day
How it was run: (§3)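 Chronic study in mice bearing subcutaneous PC-3 tumours. Dosing began 8 days after cell inoculation, at a mean tumour volume of 93 mm³. Seven per group, randomized. Four i.p. doses (0.1 mL) on days 8, 11, 16 and 23 of 0.5 mg/kg MMAE-content, in 5 % DMSO in water for injection; controls got solvent. Tumour volume by calliper, V = ab²×π/6.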

[6] = Cytotoxicity against human cells MDA-MB-231 assessed as inhibition of cell growth incubated for 72 hrs by CellTiter 96 aqueous assay; format: toxicity, cell-based; settings: MDA-MB-231 cells
How it was run: as §1

PC-3 [7] = assay: Antitumor activity against human PC-3 cells xenografted in mouse assessed as inhibition in tumour growth at 0.5 mg/kg, ip administered upto 23 days; format: functional, organism-based; settings: time <= 23.0 day
How it was run: as §3

[8] = Cytotoxicity against human PC-3 cells assessed as inhibition of cell growth incubated for 72 hrs and followed by treated with compound continued incubation for further 72 hrs (double treatment) after retreatment of compound by CellTiter 96 aqueous assay; format: toxicity, cell-based
How it was run: as §1

PC-3 [9] = assay: Antitumor activity against human PC-3 cells xenografted in mouse assessed as reduction in tumour volume relative to control; format: functional; design: scale not given: the % may be the effect or the level left
How it was run: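 Acute study in mice bearing subcutaneous PC-3 tumours. Single i.p. dose (0.1 mL) 9 days after inoculation, at a mean tumour volume of 62 mm³. Eight per group, randomized. Conjugates at 2 mg/kg MMAE-content, free MMAE at 1 mg/kg, in 5 % DMSO in water; solvent controls. Calliper volume V = ab²×π/6. Sacrifice at 20 % weight loss or 2000 mm³.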

[10] = target: T1, Gastrin-releasing peptide receptor; assay: Displacement of 125 I- [Tyr4] from bombesin receptor 2 in human MDA-MB-231 cells assessed as inhibition by radioligand displacement assay; format: cell-based
How it was run: as §2

[11] = Cytotoxicity against human PC-3 cells assessed as inhibition of cell growth incubated for 72 hrs by CellTiter 96 aqueous assay; format: toxicity, cell-based
How it was run: as §1

PC-3 [12] = assay: Antitumor activity against human PC-3 cells xenografted with mouse assessed as median survival days at 2 mg/kg, ip (reference value: 33 days)
[13] = Toxicity in mouse xenografted with human PC-3 cells assessed as body weight loss at 1 mg/kg, ip administered relative to control; format: organism-based; settings: in vivo, 2 mg/kg, in the assay text read “2 mg/kg” for “1 mg/kg”
How it was run: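 Toxicity in mice bearing subcutaneous PC-3 tumours after a single i.p. dose 9 days post-inoculation. Free drug at 1 mg/kg, conjugates at 2 mg/kg MMAE-content, in 5 % DMSO in water; solvent controls; eight per group. Body weight followed periodically. Endpoint at 20 % weight loss; behaviour (activity, coat, stool, paleness) also scored.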

[14] = Biodistribution in mouse xenografted with human PC-3 cells assessed as tumour environment incubated for 24 hrs by LC-HRMS; format: ADME, organism-based, Neoplasm; settings: in vivo
How it was run: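 Mice bearing PC-3 xenografts received a single 2 mg/kg i.p. dose. Blood, tumour, liver, kidneys, heart, lungs and pancreas were collected at 1, 6 and 24 h and pooled per group. Tissues were homogenised in water (1:2 w/v) and centrifuged. Released MMAE was measured by LC-HRMS and expressed as %ID/g (n = 3).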

[15] = Cytotoxicity against human PC-3 cells assessed as inhibition of cell growth incubated with compound for 72 hrs followed by further incubated for 72 hrs (single treatment) by CellTiter 96 aqueous assay; format: toxicity, cell-based
How it was run: as §1

PC-3 [16] = assay: Antitumor activity against human PC-3 cells xenografted in mouse assessed as reduction in tumour weight at 0.5 mg/kg, ip administered upto 23 days relative to control; format: functional; design: scale not given: the % may be the effect or the level left; settings: time <= 23 day
[17] = Cytotoxicity against human MDA-MB-231 cells assessed as inhibition of cell growth incubated for 72 hrs and followed by treated with compound continued incubation for further 72 hrs (double treatment) after retreatment of compound by CellTiter 96 aqueous assay; format: toxicity, cell-based
How it was run: as §1

T1 sequence (P30550 whole entry): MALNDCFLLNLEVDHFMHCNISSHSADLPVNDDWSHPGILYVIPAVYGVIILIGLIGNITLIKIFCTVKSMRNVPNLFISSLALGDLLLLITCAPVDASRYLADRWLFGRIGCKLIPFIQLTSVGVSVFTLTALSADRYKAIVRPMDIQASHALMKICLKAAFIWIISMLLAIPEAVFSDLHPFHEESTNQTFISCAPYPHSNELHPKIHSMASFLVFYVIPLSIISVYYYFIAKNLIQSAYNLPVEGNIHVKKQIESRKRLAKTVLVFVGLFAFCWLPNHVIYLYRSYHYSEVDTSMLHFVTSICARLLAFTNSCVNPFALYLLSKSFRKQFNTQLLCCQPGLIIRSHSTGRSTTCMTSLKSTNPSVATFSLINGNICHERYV

Structure (SMILES): CC[C@H](C)[C@@H]([C@@H](CC(=O)N1CCC[C@H]1[C@H](OC)[C@@H](C)C(=O)N[C@H](C)[C@@H](O)c1ccccc1)OC)N(C)C(=O)[C@@H](NC(=O)[C@H](C(C)C)N(C)C(=O)OCc1ccc(NC(=O)[C@H](CCCNC(N)=O)NC(=O)[C@@H](NC(=O)[C@H](CCC(=O)O)NC(=O)CCCCCN2C(=O)CC(SC[C@H](NC(C)=O)C(=O)NCCOCCOCCOCCOCCC(=O)N[C@H](Cc3ccccc3)C(=O)N[C@@H](CCC(N)=O)C(=O)N[C@@H](CC3=CSC4C=CC=CC34)C(=O)N[C@@H](C)C(=O)N[C@H](C(=O)NCC(=O)N[C@@H](Cc3c[nH]cn3)C(=O)N[C@@H](CC(C)C)[C@@H](O)CC(=O)N[C@@H](CC(C)C)C(N)=O)C(C)C)C2=O)C(C)C)cc1)C(C)C (some centres not stated)
- Activity [1]: Non-Toxic
- IC50 at 144 h [2]: 41 nM
- Activity [3]: Toxic
- IC50 [4]: 58.2 nM
- Activity (PC-3 [5]): 48%
- IC50 at 72 h [6]: 299 nM
- Activity (PC-3 [7]): Active
- IC50 at 144 h [8]: 4 nM
- Activity (PC-3 [9]): 34.2%
- IC50 [10]: 70.4 nM
- IC50 at 72 h [11]: 29.3 nM
- Survival (PC-3 [12]): 42 days
- Activity [13]: < 20%
- Drug uptake [14]: Active
- IC50 at 144 h [15]: 6 nM
- Activity (PC-3 [16]): 26%
- IC50 at 144 h [17]: 39.9 nM
